PubChem BioAssay AID2648 (Johns Hopkins Ion Channel Center, 2010)
Hit rate of the full screen: of about 310,000 compounds, about 1,100 (0.35%) were called active.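 Rule for the calls: active = fluorescence ratio B-score, a plate-corrected score, at least three library SD, with initial intensity B-score within 5 SD; inactive = the rest.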 Shown is part of a subset that was picked to be rich in actives.

Target: Potassium voltage-gated channel subfamily KQT member 1 (Homo sapiens) (UniProt P51787)
Assay: potentiators or activators of KCNQ1 channel, primary screen, cell-based, thallium flux, high-throughput (AID 2648)
Conditions: CHO-K1 KCNQ1, thallium flux FluxOR fluorescence, at 10 µM; stronger effect = higher value
In short: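 Assay system: stable KCNQ1 CHO-K1 line; medium: assay buffer, equal DMSO in all wells; timing: 90 min dye loading and 20 min compound exposure, both at room temperature; technique: kinetic FluxOR thallium fluorescence, 10-s 1-Hz baseline, 110-s post-stimulus read; read-out basis: B score of baseline-normalized fluorescence ratio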

Chain of Potassium voltage-gated channel subfamily KQT member 1 (Homo sapiens) (P51787 whole entry, looked up): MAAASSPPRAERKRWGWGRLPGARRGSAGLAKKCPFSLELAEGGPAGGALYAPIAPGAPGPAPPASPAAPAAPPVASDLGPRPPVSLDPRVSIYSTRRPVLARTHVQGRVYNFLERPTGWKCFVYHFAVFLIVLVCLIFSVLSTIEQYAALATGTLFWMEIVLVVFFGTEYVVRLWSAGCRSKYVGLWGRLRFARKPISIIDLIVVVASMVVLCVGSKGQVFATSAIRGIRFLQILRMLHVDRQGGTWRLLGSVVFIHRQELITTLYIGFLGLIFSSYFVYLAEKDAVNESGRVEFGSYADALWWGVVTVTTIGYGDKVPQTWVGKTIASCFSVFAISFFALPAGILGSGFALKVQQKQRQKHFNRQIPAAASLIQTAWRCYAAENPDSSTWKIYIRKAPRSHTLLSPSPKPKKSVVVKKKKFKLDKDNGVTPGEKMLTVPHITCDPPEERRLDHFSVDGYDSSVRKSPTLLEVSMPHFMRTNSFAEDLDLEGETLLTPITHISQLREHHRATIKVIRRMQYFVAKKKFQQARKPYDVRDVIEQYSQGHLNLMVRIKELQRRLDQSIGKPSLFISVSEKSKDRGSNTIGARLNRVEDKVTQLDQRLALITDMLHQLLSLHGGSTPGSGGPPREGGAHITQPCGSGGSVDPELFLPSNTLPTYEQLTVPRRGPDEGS

Structure (SMILES)	B-score
C/C=C/CC1(CC)C(=O)NC(=S)NC1=O	inactive
CC(Cc1ccccc1)NC=O (stereo not given)	inactive
Cc1ccc2c(c1)C1CN(C)CCC1N2C(=O)Cn1nnc(-c2ccccc2F)n1 (stereo not given)	inactive
CCN(CC)C(=O)c1ccc(NC(=O)c2sccc2-c2ccccc2)cc1	inactive
COc1cc(-n2c(=S)[nH]c3ccc(C)cc3c2=O)c(Cl)cc1Cl	8 (active)
